Experiment [1] in a line: Binding affinity to hairpin double stranded DNA CG base pair in sodium cacodylate buffer at pH 6.8 assessed as triplex-forming ability measuring melting temperature after by UV melting experiment. Put shortly: (§1)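 TFO and hairpin dsDNA target, each strand at 1.89 μM final, in 10 mM sodium cacodylate (pH 6.8) with 100 mM KCl and 50 mM MgCl₂. Annealed in boiling water, then cooled slowly to 5 °C. Melting was followed at 260 nm from 5 to 90 °C at 0.5 °C/min. Tm was taken by the two-point average method, mean of three independent runs.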

Experiment [2] can be described thus: Binding affinity to hairpin double stranded DNA GC base pair in sodium cacodylate buffer at pH 6.8 assessed as triplex-forming ability measuring melting temperature after by UV melting experiment. Put shortly: as §1
Experiment [3] can be described thus: Binding affinity to hairpin double stranded DNA TA base pair in sodium cacodylate buffer at pH 6.8 assessed as triplex-forming ability measuring melting temperature after by UV melting experiment. The gist of the method: as §1
Experiment [4] in a line: Binding affinity to hairpin double stranded DNA AT base pair in sodium cacodylate buffer at pH 6.8 assessed as triplex-forming ability measuring melting temperature after by UV melting experiment. Put shortly:
as §1

Turning to `Cc1cn([C@H]2C[C@H](O[PH](OCCC#N)(OC[C@H]3O[C@@H](n4cc(C)c(=O)[nH]c4=O)C[C@@H]3O[PH](OCCC#N)(OC[C@H]3O[C@@H](n4cc(C)c(=O)[nH]c4=O)C[C@@H]3O[PH](OCCC#N)(OC[C@H]3O[C@@H](n4cc(C)c(=O)[nH]c4=O)C[C@@H]3O[PH](OCCC#N)(OC[C@H]3O[C@@H](n4cc(C)c(=O)[nH]c4=O)C[C@@H]3O[PH](OCCC#N)(OC(C)[C@H]3O[C@@H](n4ccc(N)nc4=O)C[C@@H]3O[PH](OCCC#N)(OC[C@H]3O[C@@H](n4cc(C)c(=O)[nH]c4=O)C[C@@H]3O[PH](OCCC#N)(OC[C@H]3O[C@@H](CCc4cn(-c5cccc(CO)c5)nn4)C[C@@H]3OP(=O)(O)OC[C@H]3O[C@@H](n4cc(C)c(=O)[nH]c4=O)C[C@@H]3O[PH](OCCC#N)(OC(C)[C@H]3O[C@@H](n4ccc(N)nc4=O)C[C@@H]3O[PH](OCCC#N)(OC[C@H]3O[C@@H](n4cc(C)c(=O)[nH]c4=O)C[C@@H]3O[PH](OCCC#N)(OC(C)[C@H]3O[C@@H](n4ccc(N)nc4=O)C[C@@H]3O[PH](OCCC#N)(OC[C@H]3O[C@@H](n4cc(C)c(=O)[nH]c4=O)C[C@@H]3O[PH](OCCC#N)(OC(C)[C@H]3O[C@@H](n4ccc(N)nc4=O)C[C@@H]3O[PH](OCCC#N)(OC[C@H]3O[C@@H](n4cc(C)c(=O)[nH]c4=O)C[C@@H]3O)N(C(C)C)C(C)C)N(C(C)C)C(C)C)N(C(C)C)C(C)C)N(C(C)C)C(C)C)N(C(C)C)C(C)C)N(C(C)C)C(C)C)N(C(C)C)C(C)C)N(C(C)C)C(C)C)N(C(C)C)C(C)C)N(C(C)C)C(C)C)N(C(C)C)C(C)C)N(C(C)C)C(C)C)N(C(C)C)C(C)C)[C@@H](CO)O2)c(=O)[nH]c1=O` (stereo not given in full), the Tm in experiment [1] worked out at 23 °C; in experiment [2] it was 20 °C; in experiment [3], 23 °C; in experiment [4], 19 °C.

In the case of `Cc1cn([C@H]2C[C@H](O[PH](OCCC#N)(OC[C@H]3O[C@@H](n4cc(C)c(=O)[nH]c4=O)C[C@@H]3O[PH](OCCC#N)(OC[C@H]3O[C@@H](n4cc(C)c(=O)[nH]c4=O)C[C@@H]3O[PH](OCCC#N)(OC[C@H]3O[C@@H](n4cc(C)c(=O)[nH]c4=O)C[C@@H]3O[PH](OCCC#N)(OC[C@H]3O[C@@H](n4cc(C)c(=O)[nH]c4=O)C[C@@H]3O[PH](OCCC#N)(OC(C)[C@H]3O[C@@H](n4ccc(N)nc4=O)C[C@@H]3O[PH](OCCC#N)(OC[C@H]3O[C@@H](n4cc(C)c(=O)[nH]c4=O)C[C@@H]3O[PH](OCCC#N)(OC[C@H]3O[C@@H](CCc4cn(-c5cccc(C(N)=O)c5)nn4)C[C@@H]3OP(=O)(O)OC[C@H]3O[C@@H](n4cc(C)c(=O)[nH]c4=O)C[C@@H]3O[PH](OCCC#N)(OC(C)[C@H]3O[C@@H](n4ccc(N)nc4=O)C[C@@H]3O[PH](OCCC#N)(OC[C@H]3O[C@@H](n4cc(C)c(=O)[nH]c4=O)C[C@@H]3O[PH](OCCC#N)(OC(C)[C@H]3O[C@@H](n4ccc(N)nc4=O)C[C@@H]3O[PH](OCCC#N)(OC[C@H]3O[C@@H](n4cc(C)c(=O)[nH]c4=O)C[C@@H]3O[PH](OCCC#N)(OC(C)[C@H]3O[C@@H](n4ccc(N)nc4=O)C[C@@H]3O[PH](OCCC#N)(OC[C@H]3O[C@@H](n4cc(C)c(=O)[nH]c4=O)C[C@@H]3O)N(C(C)C)C(C)C)N(C(C)C)C(C)C)N(C(C)C)C(C)C)N(C(C)C)C(C)C)N(C(C)C)C(C)C)N(C(C)C)C(C)C)N(C(C)C)C(C)C)N(C(C)C)C(C)C)N(C(C)C)C(C)C)N(C(C)C)C(C)C)N(C(C)C)C(C)C)N(C(C)C)C(C)C)N(C(C)C)C(C)C)[C@@H](CO)O2)c(=O)[nH]c1=O` (stereo not given in full), the Tm is 25 °C in experiment [1], 22 °C in experiment [2], 25 °C in experiment [3] and 22 °C in experiment [4].

Consider `Cc1cn([C@H]2C[C@H](O[PH](OCCC#N)(OC[C@H]3O[C@@H](n4cc(C)c(=O)[nH]c4=O)C[C@@H]3O[PH](OCCC#N)(OC[C@H]3O[C@@H](n4cc(C)c(=O)[nH]c4=O)C[C@@H]3O[PH](OCCC#N)(OC[C@H]3O[C@@H](n4cc(C)c(=O)[nH]c4=O)C[C@@H]3O[PH](OCCC#N)(OC[C@H]3O[C@@H](n4cc(C)c(=O)[nH]c4=O)C[C@@H]3O[PH](OCCC#N)(OC(C)[C@H]3O[C@@H](n4ccc(N)nc4=O)C[C@@H]3O[PH](OCCC#N)(OC[C@H]3O[C@@H](n4cc(C)c(=O)[nH]c4=O)C[C@@H]3O[PH](OCCC#N)(OC[C@H]3O[C@@H](CCc4cn(-c5ccc(CO)cc5)nn4)C[C@@H]3OP(=O)(O)OC[C@H]3O[C@@H](n4cc(C)c(=O)[nH]c4=O)C[C@@H]3O[PH](OCCC#N)(OC(C)[C@H]3O[C@@H](n4ccc(N)nc4=O)C[C@@H]3O[PH](OCCC#N)(OC[C@H]3O[C@@H](n4cc(C)c(=O)[nH]c4=O)C[C@@H]3O[PH](OCCC#N)(OC(C)[C@H]3O[C@@H](n4ccc(N)nc4=O)C[C@@H]3O[PH](OCCC#N)(OC[C@H]3O[C@@H](n4cc(C)c(=O)[nH]c4=O)C[C@@H]3O[PH](OCCC#N)(OC(C)[C@H]3O[C@@H](n4ccc(N)nc4=O)C[C@@H]3O[PH](OCCC#N)(OC[C@H]3O[C@@H](n4cc(C)c(=O)[nH]c4=O)C[C@@H]3O)N(C(C)C)C(C)C)N(C(C)C)C(C)C)N(C(C)C)C(C)C)N(C(C)C)C(C)C)N(C(C)C)C(C)C)N(C(C)C)C(C)C)N(C(C)C)C(C)C)N(C(C)C)C(C)C)N(C(C)C)C(C)C)N(C(C)C)C(C)C)N(C(C)C)C(C)C)N(C(C)C)C(C)C)N(C(C)C)C(C)C)[C@@H](CO)O2)c(=O)[nH]c1=O` (stereo not given in full), for which the Tm in experiment [1] is 23 °C; in experiment [2], 19 °C; in experiment [3], 22 °C; in experiment [4], 19 °C.

For the molecule `Cc1cn([C@H]2C[C@H](O[PH](OCCC#N)(OC[C@H]3O[C@@H](n4cc(C)c(=O)[nH]c4=O)C[C@@H]3O[PH](OCCC#N)(OC[C@H]3O[C@@H](n4cc(C)c(=O)[nH]c4=O)C[C@@H]3O[PH](OCCC#N)(OC[C@H]3O[C@@H](n4cc(C)c(=O)[nH]c4=O)C[C@@H]3O[PH](OCCC#N)(OC[C@H]3O[C@@H](n4cc(C)c(=O)[nH]c4=O)C[C@@H]3O[PH](OCCC#N)(OC(C)[C@H]3O[C@@H](n4ccc(N)nc4=O)C[C@@H]3O[PH](OCCC#N)(OC[C@H]3O[C@@H](n4cc(C)c(=O)[nH]c4=O)C[C@@H]3O[PH](OCCC#N)(OC[C@H]3O[C@@H](CCc4cn(-c5cccc(NC(N)=O)c5)nn4)C[C@@H]3OP(=O)(O)OC[C@H]3O[C@@H](n4cc(C)c(=O)[nH]c4=O)C[C@@H]3O[PH](OCCC#N)(OC(C)[C@H]3O[C@@H](n4ccc(N)nc4=O)C[C@@H]3O[PH](OCCC#N)(OC[C@H]3O[C@@H](n4cc(C)c(=O)[nH]c4=O)C[C@@H]3O[PH](OCCC#N)(OC(C)[C@H]3O[C@@H](n4ccc(N)nc4=O)C[C@@H]3O[PH](OCCC#N)(OC[C@H]3O[C@@H](n4cc(C)c(=O)[nH]c4=O)C[C@@H]3O[PH](OCCC#N)(OC(C)[C@H]3O[C@@H](n4ccc(N)nc4=O)C[C@@H]3O[PH](OCCC#N)(OC[C@H]3O[C@@H](n4cc(C)c(=O)[nH]c4=O)C[C@@H]3O)N(C(C)C)C(C)C)N(C(C)C)C(C)C)N(C(C)C)C(C)C)N(C(C)C)C(C)C)N(C(C)C)C(C)C)N(C(C)C)C(C)C)N(C(C)C)C(C)C)N(C(C)C)C(C)C)N(C(C)C)C(C)C)N(C(C)C)C(C)C)N(C(C)C)C(C)C)N(C(C)C)C(C)C)N(C(C)C)C(C)C)[C@@H](CO)O2)c(=O)[nH]c1=O` (stereo not given in full), the Tm in experiment [1] was 27 °C; in experiment [2] it was 23 °C; in experiment [3], 28 °C; in experiment [4] it was 23 °C.

`Cc1cn([C@H]2C[C@H](O[PH](OCCC#N)(OC[C@H]3O[C@@H](n4cc(C)c(=O)[nH]c4=O)C[C@@H]3O[PH](OCCC#N)(OC[C@H]3O[C@@H](n4cc(C)c(=O)[nH]c4=O)C[C@@H]3O[PH](OCCC#N)(OC[C@H]3O[C@@H](n4cc(C)c(=O)[nH]c4=O)C[C@@H]3O[PH](OCCC#N)(OC[C@H]3O[C@@H](n4cc(C)c(=O)[nH]c4=O)C[C@@H]3O[PH](OCCC#N)(OC(C)[C@H]3O[C@@H](N4C=CC(N)=N[C@@H]4O)C[C@@H]3O[PH](OCCC#N)(OC[C@H]3O[C@@H](n4cc(C)c(=O)[nH]c4=O)C[C@@H]3O[PH](OCCC#N)(OC[C@H]3O[C@@H](OCc4cn(-c5ccccc5C(N)=O)nn4)C[C@@H]3OP(=O)(O)OC[C@H]3O[C@@H](n4cc(C)c(=O)[nH]c4=O)C[C@@H]3O[PH](OCCC#N)(OC(C)[C@H]3O[C@@H](n4ccc(N)nc4=O)C[C@@H]3O[PH](OCCC#N)(OC[C@H]3O[C@@H](n4cc(C)c(=O)[nH]c4=O)C[C@@H]3O[PH](OCCC#N)(OC(C)[C@H]3O[C@@H](n4ccc(N)nc4=O)C[C@@H]3O[PH](OCCC#N)(OC[C@H]3O[C@@H](n4cc(C)c(=O)[nH]c4=O)C[C@@H]3O[PH](OCCC#N)(OC(C)[C@H]3O[C@@H](n4ccc(N)nc4=O)C[C@@H]3O[PH](OCCC#N)(OC[C@H]3O[C@@H](n4cc(C)c(=O)[nH]c4=O)C[C@@H]3O)N(C(C)C)C(C)C)N(C(C)C)C(C)C)N(C(C)C)C(C)C)N(C(C)C)C(C)C)N(C(C)C)C(C)C)N(C(C)C)C(C)C)N(C(C)C)C(C)C)N(C(C)C)C(C)C)N(C(C)C)C(C)C)N(C(C)C)C(C)C)N(C(C)C)C(C)C)N(C(C)C)C(C)C)N(C(C)C)C(C)C)[C@@H](CO)O2)c(=O)[nH]c1=O` (stereo not given in full): the Tm turned out to be 21 °C in experiment [1], 19 °C in experiment [2], 17 °C in experiment [3] and 18 °C in experiment [4].

These data come from ChEMBL document CHEMBL2413013, “Triplex-forming ability of oligonucleotides containing 1-aryl-1,2,3-triazole nucleobases linked via a two atom-length spacer” (Bioorg Med Chem, 2013).
